# Screening results as filed in PubChem BioAssay.
# Shown are actives, neighbours in structure and some others; about 4.6% of the full set was active somewhere.
# GPR7 antag – human neuropeptides B/W receptor 1 antagonism; inhibition, % at 4.4 µM; P48145; 1.1% of 290,000 active; AID 1861; GPR7-expressing cells, fluorescence antagonist assay; in the data active = inhibition above about 16%, passing the limit was not always enough;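 also: cells stimulated with the agonist NPW; 0% = agonist with vehicle and 100% = vehicle without agonist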
# Target sequence (P48145 whole entry, looked up): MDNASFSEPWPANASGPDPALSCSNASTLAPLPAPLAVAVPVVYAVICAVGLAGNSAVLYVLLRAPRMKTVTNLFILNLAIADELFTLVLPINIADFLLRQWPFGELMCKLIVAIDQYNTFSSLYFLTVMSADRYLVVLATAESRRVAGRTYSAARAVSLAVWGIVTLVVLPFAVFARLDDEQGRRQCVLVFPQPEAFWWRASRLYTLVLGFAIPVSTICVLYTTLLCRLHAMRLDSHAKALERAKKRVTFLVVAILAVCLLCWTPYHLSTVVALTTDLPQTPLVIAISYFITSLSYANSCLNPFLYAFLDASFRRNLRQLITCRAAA
# TAAR1 agonist – human TAAR1 agonism. 0.99% of 360,000 active. Q96RJ0. activation, % at 3 µM. CHO RD-HGA16 TAAR1, Fluo-8 calcium fluorescence; vehicle wells 0%, saturating PEA agonist 100%;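 active = activation above the mean activation of all test compounds in the run plus 3 SD, cut at about 38% in these data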
#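 Signal – calcium-sensitive Fluo-8 signal, excitation 470-495, emission 515-575 nm · System – RD-HGA16 (CHO) cells co-expressing Gα16 and hTAAR1 · Incubation – 17-24 h seeding, 75 min 37 °C dye, 30 min RT · Compound dosing – 3 µM single concentration · Repeats – no replicates (n 1)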
# CHO parental Ca – signal in parental CHO cells, OX1R antagonist counter-screen. parental CHO-K1, ATP-induced calcium, Fluo-8 fluorescence. inhibition, % at 5.6 µM. 0.63% of 330,000 active. AID 463079;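 active = inhibition above that plate's mean sample inhibition plus 3 SD, cut at about 26% in these data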;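 also: 0% = ATP-challenged DMSO wells and 100% = DMSO wells without ATP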
#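 Test system: untransfected parental CHO cell line. Compound: one dose, 5.6 µM nominal. Detection: intracellular calcium via Fluo-8 no-wash fluorescent dye. Measure: % inhibition. Benchmarks: ATP-challenged DMSO wells low, unchallenged DMSO wells high.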
# TAAR1 antagonist – human TAAR1 antagonism. 1.5% of 360,000 active. inhibition, % at 3 µM. Q96RJ0. CHO RD-HGA16 TAAR1, Fluo-8 calcium fluorescence, antagonist. AID 624466;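 active = inhibition above a per-plate cutoff, the mean inhibition of test compounds on that plate plus 3 SD, cut at about 49% in these data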;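 also: 0% = DMSO plus EC80 beta-PEA response and 100% = DMSO alone without agonist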
#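 Assay system: CHO-derived RD-HGA16 cells stably expressing human TAAR1 plus Gα16. Timing: 140 s kinetic read after compound, 140 s after agonist. Technique: kinetic Fluo-8 calcium fluorescence measurement. Measure: % inhibition of agonist calcium response.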
# OX1R antag-1 – antagonists of human orexin 1 receptor; O43613; CHO/OX1R cells, Fluo-8 calcium fluorescence, orexin A; inhibition, % at 5 µM; 0.43% of 330,000 active; AID 434989;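 active = inhibition above its plate's threshold, mean inhibition of all tested compounds on the plate plus 3 SD, cut at about 37% in these data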;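 also: 0% = orexin A challenge wells and 100% = SB-334867-A antagonist wells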
# Target sequence (O43613 whole entry, looked up): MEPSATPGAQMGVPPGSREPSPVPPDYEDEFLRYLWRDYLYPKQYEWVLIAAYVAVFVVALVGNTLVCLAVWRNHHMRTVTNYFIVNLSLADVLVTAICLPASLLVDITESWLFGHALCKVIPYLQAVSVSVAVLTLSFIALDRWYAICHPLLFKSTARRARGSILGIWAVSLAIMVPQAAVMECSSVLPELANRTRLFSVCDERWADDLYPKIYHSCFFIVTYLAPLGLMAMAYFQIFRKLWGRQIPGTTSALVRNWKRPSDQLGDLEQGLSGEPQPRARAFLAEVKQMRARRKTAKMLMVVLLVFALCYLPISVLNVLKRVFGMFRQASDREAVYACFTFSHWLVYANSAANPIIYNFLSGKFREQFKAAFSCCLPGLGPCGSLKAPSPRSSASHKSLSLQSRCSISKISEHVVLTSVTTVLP
# OX1R antag-2 – blocks the human orexin 1 receptor. O43613. OX1R-expressing cells, FRET antagonist read-out. inhibition, % at 6.6 µM. 1.8% of 330,000 active; in the data active = inhibition mostly above about 38%, no sharp cut-off; inactive = mostly below about 40%;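 also: 0% = agonist challenge alone and 100% = reference antagonist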
# nonsel antag count – nonselective antagonist in TAAR1 antagonist counter-screen | 77% of 2,400 active | counterscreen cell line, calcium fluorescence, antagonist mode | inhibition, % at 3 µM | shares compounds with TAAR1 antagonist; in the data active = inhibition above about 22%;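 also: CHO-Ga16 host cells stimulated with ATP at an EC80 level; 0% = agonist EC80 plus vehicle and 100% = vehicle without agonist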
# TAAR1 ant conf – confirmation of human TAAR1 antagonists | shares compounds with TAAR1 antagonist | TAAR1-expressing cells, fluorescence antagonist read-out | inhibition, % at 3 µM | 40% of 2,400 active | AID 651785; in the data active = inhibition above about 49%;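 also: CHO-Ga16 host cells challenged with agonist PEA near its EC80; 0% = agonist at EC80 plus vehicle and 100% = vehicle with no agonist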
# Ga16 nonsel ag – counter-screen for TAAR1 antagonists: nonselective Ga16 agonists | shares compounds with TAAR1 antagonist | Ga16-expressing cells, calcium fluorescence, agonist counterscreen | activation, % at 3 µM | 18% of 2,400 active; in the data active = activation above about 12%;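 also: 0% = vehicle wells and 100% = saturating stimulus response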
# TAAR1 ag counter – TAAR1 agonism, antagonist counter-screen. 2% of 2,400 active. hTAAR1 cell line, fluorescence activation, agonist mode. shares compounds with TAAR1 antagonist. activation, % at 3 µM; in the data active = activation above about 37%;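 also: CHO cells stably expressing TAAR1 with calcium dye readout; 0% = DMSO vehicle and 100% = full agonist response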
# * hit, by the source's call; . = not tested or not shown.
SMILES,GPR7 antag,TAAR1 agonist,CHO parental Ca,TAAR1 antagonist,OX1R antag-1,OX1R antag-2,nonsel antag count,TAAR1 ant conf,Ga16 nonsel ag,TAAR1 ag counter
O=C(CNC(=O)c1nc[nH]c1C(=O)NCC(=O)OCc1ccccc1)OCc1ccccc1,-5.1,16.2,-22.3,69.3*,-7.6,17.1,36.6*,56.4*,9.9,9.7
CCN1C(=O)N(C(C)=O)[C@H]2C[C@H](C(=O)N3CCCC3)[C@H](C)[C@H](c3ccccc3)C[C@H]21,.,2.4,.,-25.9,.,.,.,.,.,.
Cc1ccc(S(=O)(=O)N(C)CC(=O)OCC(=O)c2ccc3c(c2)NC(=O)CO3)cc1,.,-1.4,-10.0,101.8*,-19.5,8.6,26.2*,28.2,10.0,3.9
CCc1cccc(NC(=O)CCC(=O)N2CCSc3ccccc32)c1,-7.6,7.7,-3.8,60.1*,3.0,17.2,20.6,39.6,5.8,10.0
COc1ccc(S(=O)(=O)Cc2ccc(C(=O)N3CCN(c4cc(C)ccc4C)CC3)o2)cc1,12.0,-1.3,-30.1,20.4,-32.8,14.4,.,.,.,.
CCS(=O)(=O)c1ccc(-c2csc(-c3ccccc3)n2)c(Cl)c1Cl,24.4,13.8,-13.4,67.7*,-29.8,19.0,23.6*,24.2,2.3,4.8
CCN(C(=O)COC(=O)/C(C#N)=C/c1ccc(N(C)C)cc1)C1CCS(=O)(=O)C1 (configuration not stated),.,2.8,-1.3,-15.3,8.2,7.6,.,.,.,.
O=C(Nc1cccnc1)c1cc(F)c(F)cc1Cl,-5.4,7.8,-1.1,-18.6,-4.3,25.6,.,.,.,.
Cc1nc2scc(-c3ccccc3)c2c(=O)n1N=C1C=CC(=O)C=C1,5.8,10.5,.,62.2*,.,.,55.5*,54.0*,8.8,7.0
COc1ccccc1-c1oc2ccccc2c1C#CC1(O)CCCCC1,.,8.0,-33.7,12.8,-9.7,7.0,.,.,.,.
O=C(CN1C(=O)COc2ccccc21)N1CCCC1,9.8,1.9,-6.7,7.2,-2.2,3.5,.,.,.,.
O=c1ccn2c(n1)OC1CC2OC1COC(c1ccccc1)(c1ccccc1)c1ccccc1 (configuration not stated),.,2.4,.,-25.0,.,.,.,.,.,.
Cc1ccc(-c2csc(N3CCC[C@@H]3C(=O)NCCn3c(-c4ccncc4)nc4ccccc43)n2)cc1,-6.0,24.5,-49.0,62.4*,-34.6,33.4,26.1*,49.5*,10.1,10.2
CC(=O)N1c2ccc(S(=O)(=O)N3CCC(C(=O)Nc4cccc(C)c4)CC3)cc2CC1C (configuration not stated),-6.7,5.2,12.0,10.3,-15.5,14.3,.,.,.,.
COc1ccc2[nH]c3c(=O)n(N)c(=O)[nH]c3c2c1,-5.4,4.0,.,-0.5,.,.,.,.,.,.
O=C(NCCc1cccs1)C1CC(c2ccccc2F)=NO1 (configuration not stated),.,37.1,-4.9,74.2*,-17.1,15.3,0.2,81.0*,2.2,68.0*
COC(=O)[C@@]12C[C@@H](CC(=O)NCCCN3CCCC3=O)C(=O)N(CCc3ccc(OC)c(OC)c3)C1=CCC(C)(C)C2,.,8.3,.,-29.8,.,.,.,.,.,.
COc1ccc(/C=C/C(=O)N2CCCc3ccccc32)cc1,-1.6,8.9,-16.0,12.4,-5.8,35.7,.,.,.,.
C=CCNC(=O)c1ccccc1NC(=O)c1ccc(Cl)c(S(=O)(=O)Nc2ccccc2)c1,-17.1,18.1,-7.3,54.6*,-20.7,15.9,27.9*,46.0,6.9,12.6
COc1cc(-c2cc(NC=O)c3ncc(-c4ccc(C(C)=O)cc4)n3c2)cc(OC)c1OC,.,7.3,.,52.9*,.,.,23.0*,37.1,9.9,11.3
COc1ccc(Cl)cc1C(=O)NNC(=O)CSc1nncn1C,.,1.3,-7.5,-16.4,-16.4,6.1,.,.,.,.
CCN(c1ccccc1)S(=O)(=O)c1ccc(OC)c(NC(=O)CN2C(=O)NC(C)(C)C2=O)c1,.,0.0,-8.1,5.0,-8.7,1.4,.,.,.,.
CC(OC(=O)[C@@H]1CCCN1C(=O)c1cccs1)C(=O)Nc1cccc([N+](=O)[O-])c1 (some centres not stated),.,9.3,1.9,65.7*,6.6,16.7,41.7*,46.7,13.3*,13.3
Brc1ccc2nc(-c3ccc(CN4CCC(c5nc6ccccc6[nH]5)CC4)cc3)c(-c3ccccc3)nc2c1,.,25.3,.,85.8*,.,.,56.4*,67.9*,19.9*,37.5*
COc1ccc(O)c(/C=N/NC(=S)Nc2cccc(S(=O)(=O)N(C)C)c2)c1,-1.6,25.4,13.6,68.2*,-2.1,27.7,49.7*,62.2*,18.8*,25.4
SMILES,GPR7 antag,TAAR1 agonist,CHO parental Ca,TAAR1 antagonist,OX1R antag-1,OX1R antag-2,nonsel antag count,TAAR1 ant conf,Ga16 nonsel ag,TAAR1 ag counter
Cc1cccc(C(=O)OC(C)C(=O)Nc2ccc(S(=O)(=O)N3CCCC3)cc2)c1O (configuration not stated),.,14.9,-5.7,68.2*,1.2,-0.8,35.7*,55.0*,11.7*,17.8
Cc1ccc(S(=O)(=O)NC2CCCc3ccccc32)cc1C (configuration not stated),-10.2,11.6,7.2,50.4*,-8.9,21.9,11.3,39.0,4.7,10.3
COc1ccccc1CCc1nnc(CCC(=O)N(C)Cc2cccc3ncccc23)o1,-5.3,2.2,-11.9,11.1,-38.6,20.1,.,.,.,.
O=C1NC[C@@H](Cc2ccc(O)cc2)N(CCc2cc(C(F)(F)F)cc(C(F)(F)F)c2)C1=O,.,0.3,.,1.6,.,.,.,.,.,.
COc1cc(CN2C[C@@H](CO)O[C@@H](n3cnc4c(NCCCO)ncnc43)C2)cc(OC)c1OC,.,0.5,.,-7.4,.,.,.,.,.,.
CC(C)CNC(=O)C1(C)CCCN1C(=O)C(C)(C)Oc1ccc(Cl)cc1 (configuration not stated),.,4.9,.,-35.5,.,.,.,.,.,.
O=[N+]([O-])c1ccccc1N(S(=O)(=O)c1ccccc1)S(=O)(=O)c1ccccc1,.,2.9,.,72.2*,.,.,24.1*,50.3*,3.2,3.5
CCOc1ccc2nc(NC(=O)CN3CCC(n4nnc5cc(F)ccc54)CC3)sc2c1,-0.9,13.6,10.6,68.0*,-14.5,33.9,23.4*,42.3,6.3,5.9
CC(C)(C)S(=O)(=O)N1C[C@@H]2CC(=O)C=C2[C@H]1CCO,.,1.5,.,-23.3,.,.,.,.,.,.
